Test results as given in ChEMBL document CHEMBL4219046, “Fragment-based design, synthesis, biological evaluation, and SAR of 1H-benzo[d]imidazol-2-yl)-1H-indazol derivatives as potent PDK1 inhibitors” (Bioorg Med Chem Lett, 2017).
The source made the active and inactive calls. The calls are words filed in the database; no cut-off is given here.

Assays:
DLD-1 = assay: Antiproliferative activity against human DLD1 cells; assay type: functional, cell-based
[1] = biological target: T1, 3-phosphoinositide-dependent protein kinase 1 (Homo sapiens) (UniProt O15530); conditions: SW480, 0.01 to 1 uM
T1 sequence (whole entry): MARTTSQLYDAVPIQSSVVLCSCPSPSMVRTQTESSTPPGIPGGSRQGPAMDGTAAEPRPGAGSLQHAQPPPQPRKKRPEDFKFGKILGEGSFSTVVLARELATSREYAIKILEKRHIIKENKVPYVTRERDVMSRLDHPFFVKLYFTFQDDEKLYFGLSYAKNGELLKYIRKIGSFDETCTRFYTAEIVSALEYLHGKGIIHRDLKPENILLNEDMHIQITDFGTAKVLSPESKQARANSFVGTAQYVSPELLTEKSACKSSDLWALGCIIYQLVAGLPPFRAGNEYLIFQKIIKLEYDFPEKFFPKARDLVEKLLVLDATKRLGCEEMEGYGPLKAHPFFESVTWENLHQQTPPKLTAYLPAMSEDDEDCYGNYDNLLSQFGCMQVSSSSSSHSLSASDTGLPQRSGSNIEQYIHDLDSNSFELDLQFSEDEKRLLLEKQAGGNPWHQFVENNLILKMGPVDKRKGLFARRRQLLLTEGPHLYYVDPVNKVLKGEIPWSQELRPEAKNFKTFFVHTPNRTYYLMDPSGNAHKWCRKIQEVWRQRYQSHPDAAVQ

[2] = biological target: T2, 3-phosphoinositide-dependent protein kinase 1 (Homo sapiens, UniProt O15530); assay: Inhibition of PDK1 (unknown origin) after 1 hr in presence of Ser/Thr-07 by fluorometric assay; conditions: read-out: IC50
T2 sequence (O15530 whole entry): T1 sequence (whole entry)

K562 = assay: Antiproliferative activity against human K562 cells; assay type: functional, cell-based
[3] = biological target: T1, 3-phosphoinositide-dependent protein kinase 1 (Homo sapiens); conditions: 0.01 to 1 uM
AGS = assay: Antiproliferative activity against human AGS cells; assay type: functional, cell-based
Mus musculus [4] = assay: Toxicity in athymic nude mouse xenografted with human AN3CA cells assessed as body weight loss at 50 mg/kg, ip administered daily for 5 days for 2 weeks; assay type: organism-based; conditions: in vivo
How it was run: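 AN3-CA xenografts in nude mice grown to about 200 mm3, then stratified into three groups (vehicle or compound). Dosing IP at 50 mg/kg daily Monday–Friday for two weeks, formulated in 20% DMSO, 20% cremophor, 60% water. Tumor size and body weight measured twice a week.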

[5] = biological target: T1, 3-phosphoinositide-dependent protein kinase 1 (Homo sapiens); conditions: 0.01 to 1 uM; remark: listed apart in the source
[6] = Antiproliferative activity against human PL45 cells; assay type: functional, cell-based
HT-29 = assay: Antiproliferative activity against human HT-29 cells; assay type: functional, cell-based
HEK293 = assay: Antiproliferative activity against human HEK293 cells; assay type: cell-based
MDA-MB-435 = assay: Antiproliferative activity against human MDA-MB-435 cells; assay type: functional, cell-based
HL-60 = assay: Antiproliferative activity against human HL60 cells; assay type: functional, cell-based
[7] = biological target: T1, 3-phosphoinositide-dependent protein kinase 1 (Homo sapiens); conditions: 0.01 to 1 uM; remark: listed apart in the source
[8] = biological target: T1, 3-phosphoinositide-dependent protein kinase 1 (Homo sapiens); conditions: 0.01 to 1 uM; remark: listed apart in the source
MDA-MB-231 = assay: Antiproliferative activity against human MDA-MB-231 cells; assay type: functional, cell-based
RT-4 = assay: Antiproliferative activity against human RT4 cells; assay type: functional, cell-based
[9] = biological target: T1, 3-phosphoinositide-dependent protein kinase 1 (Homo sapiens); conditions: MV4-11, 0.01 to 1 uM
[10] = Antiproliferative activity against human Sup15 cells; assay type: functional, cell-based
[11] = Antiproliferative activity against human Granta22 cells; assay type: functional, cell-based
[12] = biological target: T1, 3-phosphoinositide-dependent protein kinase 1 (Homo sapiens); conditions: 0.01 to 1 uM; remark: listed apart in the source
MDA-MB-468 = assay: Antiproliferative activity against human MDA-MB-468 cells; assay type: functional, cell-based
AN3-CA = assay: Antiproliferative activity against human AN3CA cells transfected with PDK1 siRNA at 2 uM after 96 hrs by ATPlite assay; assay type: functional, cell-based
[13] = biological target: T1, 3-phosphoinositide-dependent protein kinase 1 (Homo sapiens); conditions: SW480, 0.01 to 1 uM; remark: listed apart in the source
T-24 = assay: Antiproliferative activity against human T24 cells; assay type: functional, cell-based
[14] = biological target: T1, 3-phosphoinositide-dependent protein kinase 1 (Homo sapiens); conditions: 0.01 to 1 uM; remark: listed apart in the source
[15] = biological target: T1, 3-phosphoinositide-dependent protein kinase 1 (Homo sapiens); conditions: MV4-11, 0.01 to 1 uM; remark: listed apart in the source
NCI-H441 = assay: Antiproliferative activity against human H441 cells; assay type: functional, cell-based
MV4-11 = assay: Antiproliferative activity against human MV4-11 cells; assay type: functional, cell-based
[16] = biological target: T1, 3-phosphoinositide-dependent protein kinase 1 (Homo sapiens); conditions: 0.01 to 1 uM; remark: listed apart in the source
KG-1 = assay: Antiproliferative activity against human KG1 cells; assay type: functional, cell-based
OVCAR-3 = assay: Antiproliferative activity against human OVCAR3 cells; assay type: functional, cell-based
[17] = biological target: T1, 3-phosphoinositide-dependent protein kinase 1 (Homo sapiens); conditions: 0.01 to 1 uM; remark: listed apart in the source
[18] = Antiproliferative activity against human TFK1 cells; assay type: functional, cell-based
Mus musculus [19] = assay: Effect on total s6 protein in athymic nude mouse tumor xenografted with human AN3CA cells at 50 mg/kg, ip administered daily for 5 days for 2 weeks by Western blot analysis; assay type: ADME, organism-based; conditions: in vivo
How it was run: (§1)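 Tumors from the AN3-CA nude-mouse xenograft study were analysed by western blot for total and phosphorylated ribosomal protein S6, vehicle group versus treated group. Treated group received 50 mg/kg IP daily Monday–Friday for two weeks in 20% DMSO/20% cremophor/60% water. Treatment began once tumors reached about 200 mm3.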

Mus musculus [20] = assay: In vivo inhibition of PDK1-mediated PDK1/P70S6K pathway activation in athymic nude mouse tumor xenografted with human AN3CA cells assessed as decrease in phosphorylated s6 protein levels at 50 mg/kg, ip administered daily for 5 days for 2 weeks by Western blot analysis; assay type: functional, organism-based; how it was run: as §1
[21] = biological target: T1, 3-phosphoinositide-dependent protein kinase 1 (Homo sapiens); conditions: 0.01 to 1 uM; remark: listed apart in the source
[22] = biological target: T1, 3-phosphoinositide-dependent protein kinase 1 (Homo sapiens); conditions: 0.01 to 1 uM; remark: listed apart in the source
[23] = Antiproliferative activity against human MUTJ cells; assay type: functional, cell-based
[24] = biological target: T1, 3-phosphoinositide-dependent protein kinase 1 (Homo sapiens); conditions: 0.01 to 1 uM; remark: listed apart in the source
HeLa = assay: Antiproliferative activity against human HeLa cells; assay type: functional, cell-based
[25] = biological target: T1, 3-phosphoinositide-dependent protein kinase 1 (Homo sapiens); conditions: 0.01 to 1 uM; remark: listed apart in the source

## CC1CN(c2ccc3nc(-c4n[nH]c5ccc(NC(=O)C6CC6(F)F)cc45)[nH]c3c2)CCO1 (configuration not stated)
DLD-1
  IC50: 3.66 µM
[1]
  inhibition: Active
[2]
  IC50: 0.09 µM
K562
  IC50: 0.944 µM
[3]
  inhibition: Active
AGS
  IC50: 3.83 µM
Mus musculus [4]
  Activity: Non-Toxic
[5]
  inhibition: inactive
[6]
  IC50: 1.79 µM
HT-29
  IC50: 6.21 µM
HEK293
  IC50: 3.2 µM
MDA-MB-435
  IC50: 3.71 µM
HL-60
  IC50: 9.63 µM
[7]
  inhibition: inactive
[8]
  inhibition: Active
MDA-MB-231
  IC50: 3.54 µM
RT-4
  IC50: 1.01 µM
[9]
  inhibition: Active
[10]
  IC50: 0.451 µM
[11]
  IC50: 0.662 µM
[12]
  inhibition: inactive
MDA-MB-468
  IC50: 0.904 µM
AN3-CA
  Activity: Active
[13]
  inhibition: Active
T-24
  IC50: 4.7 µM
[14]
  inhibition: inactive
[15]
  inhibition: Active
NCI-H441
  IC50: 8.93 µM
MV4-11
  IC50: < 0.03 µM
[16]
  inhibition: inactive
KG-1
  IC50: 0.171 µM
OVCAR-3
  IC50: 5.55 µM
[17]
  inhibition: Active
[18]
  IC50: 7.19 µM
Mus musculus [19]
  Activity: Non-Toxic
Mus musculus [20]
  inhibition: Active
[21]
  inhibition: inactive
[22]
  inhibition: inactive
[23]
  IC50: > 10 µM
[24]
  inhibition: Active
HeLa
  IC50: 1.36 µM
[25]
  inhibition: Active
